HTRA1 inh: blocks human HTRA1 serine peptidase; recombinant HTRA1, FP-rhodamine activity-based probe, fluorescence polarization; AID 504803; Q92743; inhibition, % at 5.96 µM; 0.5% of 340,000 active; in the data active means inhibition above about 36%;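 further: 0% = enzyme with DMSO and 100% = wells lacking enzyme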
SIAE primary: blocks human sialic acid acetylesterase; Q9HAT2; 0.69% of 370,000 active; inhibition, % at 9.66 µM; SIAE FP-Rh probe binding, fluorescence polarization;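 active means inhibition above a cutoff: mean of compounds within the control limits plus 3 SD of those, cut at about 17% in these data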;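 further: 0% = plate median of compound wells and 100% = probe without SIAE protein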
Target sequence (Q9HAT2 whole entry, looked up): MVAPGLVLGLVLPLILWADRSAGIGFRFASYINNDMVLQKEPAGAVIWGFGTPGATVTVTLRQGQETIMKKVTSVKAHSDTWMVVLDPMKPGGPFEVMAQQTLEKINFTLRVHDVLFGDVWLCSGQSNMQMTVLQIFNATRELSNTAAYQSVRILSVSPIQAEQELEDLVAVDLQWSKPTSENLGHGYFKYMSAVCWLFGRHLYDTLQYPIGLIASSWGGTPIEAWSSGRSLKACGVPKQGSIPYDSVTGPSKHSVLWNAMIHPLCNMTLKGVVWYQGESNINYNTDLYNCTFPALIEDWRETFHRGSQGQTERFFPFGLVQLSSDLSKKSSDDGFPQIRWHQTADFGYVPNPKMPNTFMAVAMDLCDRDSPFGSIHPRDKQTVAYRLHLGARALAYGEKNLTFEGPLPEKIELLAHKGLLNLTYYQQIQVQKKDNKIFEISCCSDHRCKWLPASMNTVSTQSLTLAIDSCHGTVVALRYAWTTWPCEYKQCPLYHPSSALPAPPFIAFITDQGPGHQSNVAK
mABHD4 FP: inhibitors of mouse ABHD4 | Q8VD66 | purified mABHD4, FP-Rh probe fluorescence polarization | inhibition, % at 8.92 µM | 0.54% of 370,000 active | AID 720543;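 active means inhibition exceeding the mean over every tested compound plus 3 SD, cut at about 30% in these data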;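 further: 0% = plate median of compound wells and 100% = S159A mutant with DMSO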
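Assay system: Wild-type mouse ABHD4 protein | Medium: HEPES pH 7.0 buffer, 150 mM NaCl, 0.01% Pluronic F-127 | Incubation: Enzyme–compound pre-incubation 45 min, then probe 60 min, both 25 °C | Technique: Fluorescence polarization with parallel and perpendicular emission, 525/598 nm | Evaluation: % inhibition of FP-Rh probe binding versus controls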
TCR CD3 inh: human TCR-CD3 binding inhibition; TAMRA-labeled TCR probe fluorescence, biochemical; inhibition, % at 9.4 µM; 0.37% of 360,000 active; AID 651800; in the data active means inhibition above about 19%;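 further: recombinant mutant TCR 2C K166C tagged with TAMRA read by polarization; 0% = receptor in buffer alone and 100% = receptor with positive control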
DAGLB inh: blocks human DAGLB lipase activity | Q8NCG7 | HEK293T DAGLB membrane lysate, EnzChek fluorogenic substrate | inhibition, % at 5.17 µM | 0.059% of 340,000 active; in the data active means inhibition above about 34%;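 further: 0% = enzyme with vehicle and 100% = wells lacking enzyme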
SIAE inh conf: human SIAE inhibition, confirmation | shares compounds with SIAE primary | SIAE FP-Rh activity-based probe, fluorescence polarization | inhibition, % at 9.66 µM | 13% of 2,300 active | AID 1117263;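 active means mean inhibition of the replicates above the hit cutoff set in the primary screen, cut at about 17% in these data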;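 further: 0% = SIAE with DMSO and probe and 100% = probe without SIAE; inhibitors lower polarization as more probe stays unbound to SIAE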
Starred values were filed as active, the others as inactive; . = no result shown. In the library only some 1.5% were active in any assay of this set; here they are far more common.

SMILES | HTRA1 inh | SIAE primary | mABHD4 FP | TCR CD3 inh | DAGLB inh | SIAE inh conf
COc1ccc(/C=N\Nc2ccccn2)c(OC)c1 | 1 | 1 | 7 | -2 | 0 | .
C=CCc1cccc(CNc2nc3ccccc3n2CC)c1O | -5 | 8 | 6 | 2 | -2 | .
Cc1ccc(S(=O)(=O)NC(=O)c2cc(C)n(C3CC3)c2C)cc1 | 3 | 24* | 12 | 4 | 0 | 5
O=C(N/N=C/c1ccc(Cl)cc1Cl)c1cccc(N2CCCC2=O)c1 | -1 | -8 | -4 | 2 | -1 | .
CCOC(=O)[C@@]12CCC3=C1N(CCC3)C(=O)[C@H](CC(=O)NCc1cccc3ccccc13)C2 | . | -1 | -1 | . | . | .
C=CCn1c(SCC(=O)N(CC)C2CCS(=O)(=O)C2)nc2sc3c(c2c1=O)CCC3 (configuration not stated) | -5 | 18* | 2 | 0 | 1 | 9
O=C(COC(=O)C1CCCN1C(=O)c1cccs1)c1ccccc1 (configuration not stated) | 0 | 17* | 0 | -3 | -1 | -6
Cc1cccc(-c2nc(Nc3ccc(N4CCOCC4)cc3)c3ccccc3n2)c1 | 15 | 30* | 9 | -2 | 4 | 6
O=C(Nc1ccc(Br)cc1Br)Nc1cccc2[nH]c([C@@H]3O[C@H](CO)[C@@H](O)[C@H](O)[C@H]3O)nc12 | . | 19* | 1 | 9 | . | 2
Cn1c2ccccc2c2cc(/C=N/NC(=O)c3ccc(O)cc3O)ccc21 | -19 | . | . | . | 2 | .
NC(=S)Nc1ccc(F)c(F)c1F | 4 | 8 | -1 | 2 | 1 | .
C[C@@H]1CN([C@H](C)CO)C(=O)c2cc(Br)cnc2O[C@@H]1CN(C)C(=O)c1cccc(F)c1 | 1 | 17* | 0 | 1 | -3 | 2
S=c1[nH]nc(-c2ccc3ncccc3c2)n1-c1ccc2c(c1)OCCO2 | 0 | 14 | 6 | 0 | 3 | .
CCN(CC)C(=O)CC[C@@H]1CC[C@]2(CCCN(C(=O)c3ccccc3)C2)O1 | . | 4 | 1 | . | . | .
CCN(CC)c1ccc(NC(=O)c2ccc3c(c2)OCO3)c(C)c1 | 1 | 20* | 3 | 2 | -1 | -5
O=C(Cn1c(SCC(=O)N2CCCc3ccccc32)nc2ccccc21)N1CCCC1 | -4 | . | . | . | 0 | .
O=C(NC(c1ccccc1)c1ccsc1)C1CCN(Cc2ccc(Oc3ccccc3)cc2)CC1 (configuration not stated) | . | -7 | -2 | 5 | . | .
CN(c1ccc(OCC(=O)OCC(=O)Nc2ccc([N+](=O)[O-])cc2)cc1)S(=O)(=O)c1cccs1 | -8 | 40* | 5 | 2 | 0 | 26*
COc1ccc(-n2c(COc3ccc(Cl)cc3)nnc2SCC(=O)Nc2ccc(Oc3ccccc3)cc2)cc1 | . | -2 | -12 | . | . | .
COc1ccc(C2CC(=O)C(c3ccc([N+](=O)[O-])cc3)=CN2Cc2ccccc2)cc1 (configuration not stated) | . | -3 | -9 | -6 | . | .
O=C(CCc1c[nH]c2ccccc12)Nc1ccc(Oc2cccnc2)cc1 | . | 22* | -9 | 2 | . | 32*
CN1[C@H](Cc2ccccc2)COc2cccc(F)c2S1(=O)=O | . | 3 | -1 | . | . | .
CN(c1ccccc1)S(=O)(=O)c1ccc(Cl)c(C(=O)Nc2nc3ccccc3[nH]2)c1 | -21 | -2 | -19 | 3 | 3 | .
Cn1c(SCC(=O)NC(=O)c2cccc([N+](=O)[O-])c2)nnc1-c1ccc(F)cc1 | 1 | 23* | -3 | 8 | 0 | 5
Cc1nc2c(o1)CCc1ccccc1C2O (configuration not stated) | 6 | 41* | 6 | 2 | -3 | 4
SMILES | HTRA1 inh | SIAE primary | mABHD4 FP | TCR CD3 inh | DAGLB inh | SIAE inh conf
COC(=O)N1C[C@H](OCc2cn(-c3cc(Cl)cc(Cl)c3)nn2)[C@H](OCc2cn(-c3cc(Cl)cc(Cl)c3)nn2)C[C@@H]1c1ccccc1Br | . | -3 | 0 | 5 | . | .
CC(=O)C1=C(C)N(Cc2ccc(Cl)cc2)C(=S)NC1c1ccc(Cl)cc1 (configuration not stated) | . | -5 | -8 | -3 | . | .
C[C@H]1CNCCN1c1ccc(N2CCS(=O)(=O)CC2)c(C#N)c1 | . | 3 | -1 | -2 | . | .
Cc1cccc(NC(=O)NNC(=O)c2ccc3ccccc3c2)c1 | -8 | 0 | -4 | -1 | -3 | .
CC(C)(C)c1ccc(/C=C/C(=O)c2ccc(NC3=NCCCS3)cc2)cc1 | -56 | 21* | 4 | 1 | 4 | 12
COc1cc(C(=O)NCCC2=CCCCC2)ccc1OC1CCN(C(C)=O)CC1 | -1 | 19* | 3 | -1 | 0 | 0
COc1ccccc1NC(=O)Nc1ccc(NC(=O)c2ccccc2O)cc1 | -12 | 51* | -16 | 1 | -4 | 26*
Nc1ncnc2c1ncn2[C@@H]1O[C@H](C(=O)N2CCC(F)(F)CC2)[C@@H](O)[C@H]1O | . | 52* | -2 | 5 | . | 57*
O=C(Cn1ccc(NC(=O)OCc2ccccc2)nc1=O)NCC1CCCO1 (configuration not stated) | 0 | 18* | 7 | 8 | 0 | 1
CCN=c1scc(-c2cccs2)n1/N=C/c1cc(OC)ccc1O | -1 | 11 | 3 | 7 | -4 | .
CC(=O)Nc1ccc(N/C=C/C(=O)c2ccc(Cl)cc2)cc1 | 11 | 19* | 3 | 6 | -3 | 3
NC(N)=N/N=C(\N=Nc1ccccc1)c1cccc2cccnc12 | 0 | -3 | -6 | -11 | 5 | .
O=C(Nc1ccc(Cl)cc1C(F)(F)F)c1ccccc1Cl | -8 | 29* | -3 | -8 | -2 | -5
O=c1c(Cc2c(F)cccc2Cl)c(O)ccn1CCc1c[nH]c2ccccc12 | -1 | 23* | 3 | -2 | 1 | 5
CN(C(=O)c1cccc(N2C(=O)C3C4C=CC(C4)C3C2=O)c1)C1CCCCC1 (configuration not stated) | 6 | 19* | -1 | 4 | -1 | 3
CC(C)(C)c1c(Cl)c(O)c(-c2ccccc2)c(=O)n1-c1ccccc1 | . | 19* | -3 | 0 | . | 0
CCN(CC)CCn1c(=N)n(CCO)c2ccccc21 | -3 | 21* | 2 | -1 | 0 | -7
CC1(C)CC(=O)C=C(Nc2ccc(F)c(Cl)c2)C1 | 2 | -5 | 1 | 7 | 0 | .
COc1ccc(C=CC(=O)c2c(N)n(C)c(=O)n(C)c2=O)cc1 | . | -6 | -4 | 0 | . | .
CCCN(CCC)Cc1c(C(=O)N/N=C/c2ccoc2)nnn1-c1nonc1N | -25 | 2 | -4 | -7 | -1 | .
CC(=O)N1c2ccc(S(=O)(=O)NCCc3ccc(Cl)cc3)cc2CC1C (configuration not stated) | -5 | -7 | -8 | 2 | -3 | .

High-throughput results as filed in PubChem.
